Laboratory results published in article PMC10247892 (Biomedicine & Pharmacotherapy, 2023).
Like-named read-outs stand apart in the source and are kept apart here.

Tests used:
[1] = system: HCoV-229E; assay: Antiviral activity against HCoV-229E in MRC-5 cells; format: cell-based, human coronavirus 229E; settings: for IC50: read-out: IC50 ± SD
Procedure, shortened: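 MRC-5 cells were seeded at 20,000/well in duplicate per drug and condition and grown to 80 % confluency. Virus was adsorbed at MOI 0.1 PFU/cell in FBS-free DMEM for 1 h at 37 °C, then removed. Serial dilutions of test compound in 1 % FBS DMEM were added for 24 h, at doses below MTT-determined cytotoxicity. Cells were fixed with PFA, saponin-permeabilised and stained with anti-N antibody, Alexa 488 secondary and DAPI, then imaged by widefield fluorescence. Infection was normalised to the untreated infected control (100 %). IC50 came from a nonlinear dose-effect fit. Three replicate experiments.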

[2] = system: Vero E6 cells; settings: uninfected Vero E6 cells, 3 days
[3] = Cytotoxicity assay; format: cell-based; settings: human, MRC-5 cells
[4] = system: Vero E6 cells; assay: TEM of mock-infected Vero E6 cells; format: cell-based; settings: 48 h
Procedure, shortened: (§1)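 Mock- or virus-infected Vero E6 monolayers were kept without or with two concentrations of test compound (0.16 mM or 20 mM for the cyclodextrin shown). At 48 h they were fixed with 4 % PFA plus 1 % glutaraldehyde in PBS for 2 h at RT. Samples were pelleted, post-fixed on ice in osmium tetroxide/potassium ferrocyanide, acetone-dehydrated and epoxy-embedded. At least 100 cells per condition were examined by TEM.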

[5] = system: SARS-CoV-2; format: cell-based; settings: Vero E6 cells
[6] = system: MRC-5 cells; assay: Cytotoxicity assay; format: cell-based; settings: read-out: CC50 ± SD, MTT, 24 h
[7] = system: SARS-CoV-2; assay: TEM of Vero E6 cells infected with SARS-CoV-2; format: cell-based; settings: infected Vero E6, highest concentration (HβCD 20 mM), 48 hpi
Procedure, shortened: as §1

[8] = system: SARS-CoV-2 Spike pseudovirus; format: cell-based
[9] = Vero E6, lower or only dose (HβCD 0.16 mM, phytol 50 µM)
[10] = HCoV229E, MRC-5 cells, MOI 0.1, 24 h
[11] = Human coronavirus 229E, MRC5, 24 h

Compound | Inhibition of HCoV-229E infection (in words) ([1]; MRC-5 cells) | First cytotoxic conc. [2] [µM] | CC50 at 24 h [3] [µM] | further results
CO[C@H]1C[C@@H]2CC[C@@H](C)[C@@](O)(O2)C(=O)C(=O)N2CCCC[C@H]2C(=O)O[C@H]([C@H](C)C[C@@H]2CC[C@@H](OCCO)[C@H](OC)C2)CC(=O)[C@H](C)/C=C(\C)[C@@H](O)[C@@H](OC)C(=O)[C@H](C)C[C@H](C)/C=C/C=C/C=C/1C [Everolimus] | inhibit 229E virus |  |  | 
C[C@H]1O[C@@H](O[C@H]2[C@@H](O)C[C@H](O[C@H]3[C@@H](O)C[C@H](O[C@H]4CC[C@@]5(C)[C@H](CC[C@@H]6[C@@H]5CC[C@]5(C)[C@@H](C7=CC(=O)OC7)CC[C@]65O)C4)O[C@@H]3C)O[C@@H]2C)C[C@H](O)[C@@H]1O [Digitoxin] |  | 1.56 | 0.0069 | 
Phytol |  | 100 to 200 |  | Alterations in mock-infected cells by TEM (in words) [4, 9]: did not cause significant alterations; Antiviral activity against SARS-CoV-2 (in words) [5]: had antiviral activity; CC50 [6]: 56.2 µM; IC50 [1, 10]: 18.6 ± 6.9 µM; Effect on infected cells by TEM (in words) [7]: clear signs of cytopathic effect
NCC(CC(=O)O)c1ccc(Cl)cc1 (stereo not drawn) [Baclogen] | did not have an inhibitory effect |  |  | CC50 [6]: > 1000 µM
CC1=C(C(=O)OC2CCCCC2)C(c2ccc([N+](=O)[O-])cc2)C2=C(CC(C)(C)CC2=O)N1 (stereo not drawn) [FLI 06] |  | 4 to 6.25 |  | CC50 [6]: > 50 µM; IC50 [1, 10]: 0.4 ± 0.3 µM
CCC(C)n1ncn(-c2ccc(N3CCN(c4ccc(OCC5COC(Cn6cncn6)(c6ccc(Cl)cc6Cl)O5)cc4)CC3)cc2)c1=O (stereo not drawn) [Itraconazole] | inhibit 229E virus |  |  | 
O=c1c(O)c(-c2ccc(O)c(O)c2)oc2cc(O)cc(O)c12 [Quercetin] | inhibit 229E virus |  |  | 
CC1=CC[C@@H](C(C)(C)O)CC1 [Alpha-terpineol] |  |  | 1060 | IC50 [1, 11]: 382 ± 107 µM
OCC(S)CS (stereo not drawn) [Dimercaprol] | inhibited 229E but their CC50 was close to the IC50 |  |  | 
CC(=O)Nc1nc(C)c(-c2ccc(Cl)c(S(=O)(=O)NCCO)c2)s1 [PIK93] |  | 20 |  | CC50 [6]: > 50 µM; IC50 [1, 10]: 4.2 ± 1.4 µM
C[C@H]1O[C@@H](O[C@H]2[C@@H](O)C[C@H](O[C@H]3[C@@H](O)C[C@H](O[C@H]4CC[C@@]5(C)[C@H](CC[C@@H]6[C@@H]5C[C@@H](O)[C@]5(C)[C@@H](C7=CC(=O)OC7)CC[C@]65O)C4)O[C@@H]3C)O[C@@H]2C)C[C@H](O)[C@@H]1O [Digoxin] | inhibit 229E virus |  |  | 
CC(=O)O[C@H]1C[C@H](O[C@H]2[C@@H](O)C[C@H](O[C@H]3[C@@H](O)C[C@H](O[C@H]4CC[C@@]5(C)[C@H](CC[C@@H]6[C@@H]5C[C@@H](O)[C@]5(C)[C@@H](C7=CC(=O)OC7)CC[C@]65O)C4)O[C@@H]3C)O[C@@H]2C)O[C@H](C)[C@H]1O[C@@H]1O[C@H](CO)[C@@H](O)[C@H](O)[C@H]1O [Lanatoside C] | inhibit 229E virus |  |  | 
OC[C@H]1O[C@@H]2O[C@H]3[C@H](O)[C@@H](O)[C@@H](O[C@H]4[C@H](O)[C@@H](O)[C@@H](O[C@H]5[C@H](O)[C@@H](O)[C@@H](O[C@H]6[C@H](O)[C@@H](O)[C@@H](O[C@H]7[C@H](O)[C@@H](O)[C@@H](O[C@H]8[C@H](O)[C@@H](O)[C@@H](O[C@H]1[C@H](O)[C@H]2O)O[C@@H]8CO)O[C@@H]7CO)O[C@@H]6CO)O[C@@H]5CO)O[C@@H]4CO)O[C@@H]3CO [β-CD, ß-Cyclodextrin] |  |  |  | Inhibition of SARS-CoV-2 pseudovirus entry (in words) [8]: most potent
C[C@@H]1CC[C@H]2C(C)(C)[C@H]3C[C@@]12CC[C@@]3(C)O [alpha-cedrol] | inhibited 229E but their CC50 was close to the IC50 |  |  | 
O=C1c2c(O)cc(O)cc2OC(c2ccc(O)c(O)c2)C1O (stereo not drawn) [Taxifolin] | inhibit 229E virus |  |  | 
CC(=O)Oc1ccccc1C(=O)O [Aspirin] |  |  | 1100 | IC50 [1, 11]: 1000 µM
COc1cc([C@H]2Oc3cc([C@H]4Oc5cc(O)cc(O)c5C(=O)[C@@H]4O)ccc3O[C@@H]2CO)ccc1O [SilibininA, Silibinin A] | inhibit 229E virus |  |  | 
CC1=CCC(=C(C)C)CC1 [Terpinolene] |  | 10000 | 69000 | IC50 [1, 11]: 8000 ± 2200 µM
CCc1c(-c2ccccc2)c(-c2ccccc2)nn1-c1ccccc1-c1cccc(OCC(=O)O)c1 [BMS309403] | inhibited 229E but their CC50 was close to the IC50 |  |  | 
CO[C@H]1C[C@@H]2CC[C@@H](C)[C@@](O)(O2)C(=O)C(=O)N2CCCC[C@H]2C(=O)O[C@H]([C@H](C)C[C@@H]2CC[C@@H](O)[C@H](OC)C2)CC(=O)[C@H](C)/C=C(\C)[C@@H](O)[C@@H](OC)C(=O)[C@H](C)C[C@H](C)/C=C/C=C/C=C/1C [Sirolimus] | inhibit 229E virus |  |  | 

Compound | Inhibition of HCoV-229E infection (in words) ([1]; MRC-5 cells) | First cytotoxic conc. [2] [µM] | CC50 at 24 h [3] [µM] | further results
Oc1ccc(/C=C/c2cc(O)cc(O)c2)cc1 [Resveratrol] | inhibit 229E virus |  |  | 
CC1(C)CC[C@]2(C(=O)O)CC[C@]3(C)C(=CC[C@@H]4[C@@]5(C)CC[C@H](O)C(C)(C)[C@@H]5CC[C@]43C)[C@@H]2C1 [Oleanolic acid] |  |  | 25200 | 
CCC(C)(C)C(=O)O[C@H]1C[C@@H](C)C=C2C=C[C@H](C)[C@H](CC[C@@H]3C[C@@H](O)CC(=O)O3)[C@H]21 [Simvastatin] | inhibit 229E virus |  |  | 
Gingenoside RB1 |  | 50 |  | CC50 [6]: > 1000 µM; IC50 [1, 10]: 48.3 ± 2.1 µM
C=C(C)[C@H]1CC=C(C)CC1 [R-(+)-Limonene] |  |  |  | CC50 [6]: 1910 µM
CC(=O)NS(=O)(=O)c1ccc(N)cc1 [Sulfacetamide] |  |  | > 1000 | 
C=C1CC[C@H]2C(=C)CC[C@H]3C(=C)C(=O)O[C@@H]3[C@@H]12 [Dehydrocostus lactone] |  | 100 | 39.1 | IC50 [1, 11]: 4.2 ± 1.8 µM
CCCCCCCCCCC(C)(C)C(=O)Nc1c(OC)cc(OC)cc1OC [CI976] |  | 100 |  | CC50 [6]: 50.7 µM
CC(C)[C@@H]1NC(=O)[C@H](C)OC(=O)[C@@H](C(C)C)NC(=O)[C@@H](C(C)C)OC(=O)[C@H](C(C)C)NC(=O)[C@H](C)OC(=O)[C@@H](C(C)C)NC(=O)[C@@H](C(C)C)OC(=O)[C@H](C(C)C)NC(=O)[C@H](C)OC(=O)[C@@H](C(C)C)NC(=O)[C@@H](C(C)C)OC1=O [Valinomycin] |  | 0.32 | 12.5 | IC50 [1, 11]: 2.5 ± 0.2 µM
CCC(CC)COC(=O)[C@H](C)N[P@](=O)(OC[C@H]1O[C@@](C#N)(c2ccc3c(N)ncnn23)[C@H](O)[C@@H]1O)Oc1ccccc1 [Remdesivir] |  | 100 |  | 
C=C1C2CCC(C2)C1(C)C (stereo not drawn) [Camphene] |  |  | 72000 | 
Nc1ccc(C(=O)NCC(=O)O)cc1 [Aminohipurric] |  |  |  | CC50 [6]: < 10000 µM
C=C1CC/C=C(\C)CC[C@@H]2[C@@H]1CC2(C)C [(-)-Trans-Caryophyllene] |  |  | 1840 | 
COc1cc(-n2c(=S)[nH]c3ccccc3c2=O)c(Cl)cc1Cl [Mdivi-1] |  | 20 |  | CC50 [6]: 95.4 µM; IC50 [1, 10]: 11.7 ± 0.7 µM
CC(C)C[C@H](NC(=O)[C@H](Cc1ccccc1)NC(=O)c1cnccn1)B(O)O [Bortezomib (PS-341), Bortezomib] |  | 0.8 | > 0.1 | IC50 [1, 11]: 0.0006 ± 0.0003 µM
COC[C@H]1OC(=O)c2coc3c2[C@@]1(C)C1=C(C3=O)[C@@H]2CCC(=O)[C@@]2(C)C[C@H]1OC(C)=O [Wortmannin] |  | 25 | > 50 | IC50 [1, 11]: 21.6 ± 15.6 µM
O=c1c(O)c(-c2cc(O)c(O)c(O)c2)oc2cc(O)cc(O)c12 [Myricetin] |  |  | 434 | 
N[C@@H](Cc1ccccc1)C(=O)O [L-Phenilalanine] |  |  |  | CC50 [6]: < 10000 µM
CC(O)COC[C@H]1O[C@@H]2O[C@H]3[C@H](O)[C@@H](O)[C@@H](O[C@H]4[C@H](O)[C@@H](O)[C@@H](O[C@H]5[C@H](O)[C@@H](O)[C@@H](O[C@H]6[C@H](O)[C@@H](O)[C@@H](O[C@H]7[C@H](O)[C@@H](O)[C@@H](O[C@H]8[C@H](O)[C@@H](O)[C@@H](O[C@H]1[C@H](O)[C@H]2O)O[C@@H]8COCC(C)O)O[C@@H]7COCC(C)O)O[C@@H]6COCC(C)O)O[C@@H]5COCC(C)O)O[C@@H]4COCC(C)O)O[C@@H]3COCC(C)O (stereo partly drawn) [HβCD, hydroxypropyl-β-cyclodextrin] |  | 20000 | 43600 | Alterations in mock-infected cells by TEM (in words) ([4]; Vero E6, higher dose (HβCD 20 mM)): increased number of vacuoles; Alterations in mock-infected cells by TEM (in words) [4, 9]: did not produce appreciable changes; Antiviral activity against SARS-CoV-2 (in words) [5]: had antiviral activity; IC50 [1, 11]: 4300 ± 4000 µM; Effect on infected cells by TEM (in words) [7]: all viral structures were reduced; Inhibition of SARS-CoV-2 pseudovirus entry (in words) [8]: inhibited the entry of pseudovirus; Inhibition of SARS-CoV-2 pseudovirus entry (in words) ([8]; listed as HP-β): most potent
